Assay results as given in ChEMBL document CHEMBL1124192, “Cyclopentenylcytosine. A carbocyclic nucleoside with antitumor and antiviral properties” (J Med Chem, 1988).
Converted amounts (≈) assume the structure as drawn. “And” between values parts separate entries of the source, which are not always exact repeats. Equal values may be shown once.

Tests used:
[1] = tested on: Vesicular stomatitis virus; assay: Inhibitory dose of compound required to inhibit cytopathogenic effects of vesicular stomatitis RNA virus with indiana strain in L929 cells; format: functional
[2] = tested on: Vesicular stomatitis virus; assay: Tested for inhibition of virus-induced cytopathogenic effect and cytotoxicity of compound against vesicular stomatitis RNA virus with indiana strain in L929 cell; format: functional
[3] = Ratio of minimum drug concentration to ID50 of the compound (Indiana strain); format: ADME
Human alphaherpesvirus 2 [4] = assay: Dose of compound required to inhibit the herpes simplex type-2 MS virus induced cytopathogenic effects; format: functional; conditions: read-out: ID50 (the source's name)
Method in brief: (§1)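 Southern Research CPE inhibition test in Vero host cells. Confluent monolayers in 96-well plates received drug (minimum seven concentrations, cytotoxic to noncytotoxic) plus virus at 32 CCID50 per 0.1 mL, in triplicate, with cell, virus and drug-cytotoxicity controls. Incubated at 37 °C, 2% CO2. CPE scored microscopically at 3–4 days. VR = 0.1 × sum of CE-grade differences from virus control, halved for partially cytotoxic wells.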

Human alphaherpesvirus 2 [5] = assay: Degree of inhibition of virus-induced cytopathogenic effect and the degree of cytotoxicity produced by compound against herpes simplex type-2 MS virus; format: functional; method in brief: as §1
Human alphaherpesvirus 1 [6] = assay: Dose of compound required to inhibit the herpes simplex type-1 virusE-377(TK+ ) induced cytopathogenic effects; format: functional; conditions: read-out: ID50 (the source's name); method in brief: as §1
Human alphaherpesvirus 1 [7] = assay: Degree of inhibition of virus-induced cytopathogenic effect and the degree of cytotoxicity produced by compound against herpes simplex type-1 virus E-377(TK+ ); format: functional; method in brief: as §1
[8] = tested on: unidentified influenza virus; assay: Inhibitory dose of compound required to inhibit cytopathogenic effects of influenza virus with A2/Aichi/2/68 strain in MDCK cells; format: functional; conditions: read-out: ID50 (the source's name)
[9] = tested on: unidentified influenza virus; assay: Tested for inhibition of virus-induced cytopathogenic effect and cytotoxicity of compound against influenza virus with A2/Aichi/2/68 strain in MDCK cell; format: functional
[10] = tested on: Japanese encephalitis virus; assay: Tested for inhibition of virus-induced cytopathogenic effect and cytotoxicity of compound against Japanese encephalitis virus with […] strain in vero cell; format: functional
[11] = tested on: Japanese encephalitis virus; assay: Inhibitory dose of compound required to inhibit cytopathogenic effects of Japanese encephalitis virus with […] strain in vero cells; format: functional; conditions: read-out: ID50 (the source's name)
Punta Toro virus [12] = assay: Tested for inhibition of virus-induced cytopathogenic effect and cytotoxicity of compound against Punta toro virus with adames strain in vero cell; format: functional
Punta Toro virus [13] = assay: Inhibitory dose of compound required to inhibit cytopathogenic effects of Punta toro virus with adames strain in vero cells; format: functional; conditions: read-out: ID50 (the source's name)
[14] = Ratio of minimum drug concentration to ID50 of the compound(Adems strain); format: ADME
Yellow fever virus [15] = assay: Inhibitory dose of compound required to inhibit cytopathogenic effects yellow fever (virus) with Asibi strain in vero cell; format: functional; conditions: read-out: ID50 (the source's name)
Yellow fever virus [16] = assay: Tested for inhibition of virus-induced cytopathogenic effect and cytotoxicity of compound against yellow fever (virus) with Asibi strain in vero cell; format: functional
Human alphaherpesvirus 1 [17] = assay: Degree of inhibition of virus-induced cytopathogenic effect and the degree of cytotoxicity produced by compound against herpes simplex type-1 virus HF(TK- ); format: functional; method in brief: as §1
Human alphaherpesvirus 1 [18] = assay: Dose of compound required to inhibit the herpes simplex type-1 virus HF(TK- )induced cytopathogenic effects; format: functional; method in brief: as §1

## Nc1nccc2c1ncn2[C@@H]1C[C@H](CO)[C@@H](O)[C@H]1O [3-DEAZAARISTEROMYCIN A]
[1]
  ID50: 4.3 µg/mL and 2 µg/mL
[2]
  Virus rating: 2.1 and 3
[3]
  Therapeutic index: 1.6
[3]; read-out: Therapeutic index
  selectivity ratio: 2.3

## Nc1nc2c(ncn2COCCO)c(=O)[nH]1 [ACYCLOVIR]
Human alphaherpesvirus 2 [4]
  IC50: 5.3 µg/mL (≈ 23.5 µM)
Human alphaherpesvirus 2 [5]
  Virus rating: 4.5
Human alphaherpesvirus 1 [6]
  IC50: 0.7 µg/mL (≈ 3.11 µM)
Human alphaherpesvirus 1 [7]
  Virus rating: 6.7

## NC(=O)c1ncn([C@@H]2O[C@H](CO)[C@@H](O)[C@H]2O)n1 [RIBAVIRIN]
[8]
  IC50: 18.7 µg/mL (≈ 76.6 µM)
[9]
  Virus rating: 3.6
[10]
  Virus rating: 2.4
[11]
  IC50: 3 µg/mL (≈ 12.3 µM)
Punta Toro virus [12]
  Virus rating: 1.8
Punta Toro virus [13]
  IC50: 20.1 µg/mL (≈ 82.3 µM)
[14]; read-out: Therapeutic index
  selectivity ratio: 5

## c1c[se]cn1 [SELENAZOLE]
Yellow fever virus [15]
  IC50: 0.6 µg/mL (≈ 4.54 µM)
Yellow fever virus [16]
  Virus rating: 2.4
[14]; read-out: Therapeutic ratio
  selectivity ratio: 1.8

## Nc1ncnc2c1ncn2[C@@H]1O[C@H](CO)[C@@H](O)[C@@H]1O [VIDARABINE]
Human alphaherpesvirus 1 [17]
  Virus rating: 3.3 and 2.9
Human alphaherpesvirus 2 [4]
  IC50: 49.9 µg/mL (≈ 187 µM)
Human alphaherpesvirus 2 [5]
  Virus rating: 1.3
Human alphaherpesvirus 1 [18]
  ID50: 1.9 µg/mL (≈ 7.11 µM)
Human alphaherpesvirus 1 [18]; Human alphaherpesvirus 1, read-out: ID50 (the source's name)
  IC50: 2.1 µg/mL (≈ 7.86 µM)
Human alphaherpesvirus 1 [6]
  IC50: 13.6 µg/mL (≈ 50.9 µM)
Human alphaherpesvirus 1 [7]
  Virus rating: 1.8
